Test results published in ChEMBL document CHEMBL2390926, “Identification of novel FLT3 kinase inhibitors” (Eur J Med Chem, 2013).
Active and inactive are the calls of the source. The calls are words filed in the database; no cut-off is given here.

Assays:
EOL1 = experiment: Cytotoxicity against human EOL-1 cells after 24 hrs by plate reader analysis; type: functional, cell-based; conditions: EOL1, 24 h
Procedure, shortened: (§1)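 Cells in RPMI 1640 with 10% FBS at 37 °C and 5% CO2 were seeded at 100,000 cells/ml. They were treated for 24 h at 8 concentrations (50–6400 nM), each in triplicate, with DMSO as negative control. Viable cells were measured by ATP-lite luminescence, and EC50 was taken from dose–response curves.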

MV4-11 = experiment: Cytotoxicity against human MV4-11 cells after 24 hrs by plate reader analysis; type: functional, cell-based; conditions: MV4-11, 24 h; procedure, shortened: as §1
[1] = biological target: T1, Receptor-type tyrosine-protein kinase FLT3 (Mus musculus) (UniProt Q00342); experiment: Inhibition of FLT3 phosphorylation in mouse Ba/F3 cells transfected with FLT3-ITD at 50 nM after 90 mins by Western blot analysis; type: cell-based; conditions: BaF3
T1 sequence (whole entry): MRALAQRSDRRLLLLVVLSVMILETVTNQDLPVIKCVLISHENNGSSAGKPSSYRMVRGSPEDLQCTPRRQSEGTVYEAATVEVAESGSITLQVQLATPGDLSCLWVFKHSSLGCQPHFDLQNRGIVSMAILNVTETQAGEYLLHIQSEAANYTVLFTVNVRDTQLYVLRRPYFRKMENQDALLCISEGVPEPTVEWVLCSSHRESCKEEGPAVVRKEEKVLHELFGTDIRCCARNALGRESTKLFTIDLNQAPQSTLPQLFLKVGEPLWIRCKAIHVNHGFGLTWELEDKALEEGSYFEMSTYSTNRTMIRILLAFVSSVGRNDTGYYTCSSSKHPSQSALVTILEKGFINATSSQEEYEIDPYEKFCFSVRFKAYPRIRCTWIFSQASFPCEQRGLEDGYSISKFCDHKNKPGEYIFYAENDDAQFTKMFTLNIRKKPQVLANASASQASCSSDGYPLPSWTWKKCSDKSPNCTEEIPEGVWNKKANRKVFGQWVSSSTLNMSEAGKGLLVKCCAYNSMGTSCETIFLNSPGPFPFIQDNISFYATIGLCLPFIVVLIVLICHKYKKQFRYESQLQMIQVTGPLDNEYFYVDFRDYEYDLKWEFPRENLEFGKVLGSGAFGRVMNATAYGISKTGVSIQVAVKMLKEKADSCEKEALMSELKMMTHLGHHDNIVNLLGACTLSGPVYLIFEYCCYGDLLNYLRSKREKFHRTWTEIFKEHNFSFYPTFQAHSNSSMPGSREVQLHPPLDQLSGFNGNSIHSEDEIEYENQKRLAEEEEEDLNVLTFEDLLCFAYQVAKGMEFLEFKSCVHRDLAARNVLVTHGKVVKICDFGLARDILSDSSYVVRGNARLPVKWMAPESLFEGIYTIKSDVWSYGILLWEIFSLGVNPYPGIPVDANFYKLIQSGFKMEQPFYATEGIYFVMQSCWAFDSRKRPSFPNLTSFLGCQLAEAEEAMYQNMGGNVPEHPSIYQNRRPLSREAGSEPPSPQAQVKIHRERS
Procedure, shortened: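 Ba/F3-FLT3-ITD cells were treated for 90 min with increasing doses. They were lysed in buffer with 1 mM NaVO4 and protease inhibitors, then reduced and run on Bis-Tris 4–12% gels for Western blot. Phospho-FLT3 and phospho-STAT5 were detected, with total FLT3 and STAT5 as loading controls.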

[2] = biological target: Proto-oncogene tyrosine-protein kinase Src (Homo sapiens) (UniProt P12931); experiment: Inhibition of SRC (unknown origin) transfected in mouse Ba/F3 cells up to 1 uM; type: cell-based; conditions: BaF3
Procedure, shortened: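 Ba/F3 cells transformed by ROS1 or SRC, dependent on that kinase. Parental Ba/F3 grown with mouse IL-3 served as control. Seeded at 100,000 cells/ml. Eight concentrations (50–6400 nM) run in triplicate with DMSO negative control for 24 h. Viable cells quantified by ATP-lite luminescence, mean ± SEM.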

[3] = biological target: Proto-oncogene tyrosine-protein kinase ROS (Homo sapiens) (UniProt P08922); experiment: Inhibition of ROS1 (unknown origin) transfected in mouse Ba/F3 cells up to 1 uM; type: cell-based; conditions: BaF3
Sequence of Proto-oncogene tyrosine-protein kinase ROS (Homo sapiens) (P08922 whole entry): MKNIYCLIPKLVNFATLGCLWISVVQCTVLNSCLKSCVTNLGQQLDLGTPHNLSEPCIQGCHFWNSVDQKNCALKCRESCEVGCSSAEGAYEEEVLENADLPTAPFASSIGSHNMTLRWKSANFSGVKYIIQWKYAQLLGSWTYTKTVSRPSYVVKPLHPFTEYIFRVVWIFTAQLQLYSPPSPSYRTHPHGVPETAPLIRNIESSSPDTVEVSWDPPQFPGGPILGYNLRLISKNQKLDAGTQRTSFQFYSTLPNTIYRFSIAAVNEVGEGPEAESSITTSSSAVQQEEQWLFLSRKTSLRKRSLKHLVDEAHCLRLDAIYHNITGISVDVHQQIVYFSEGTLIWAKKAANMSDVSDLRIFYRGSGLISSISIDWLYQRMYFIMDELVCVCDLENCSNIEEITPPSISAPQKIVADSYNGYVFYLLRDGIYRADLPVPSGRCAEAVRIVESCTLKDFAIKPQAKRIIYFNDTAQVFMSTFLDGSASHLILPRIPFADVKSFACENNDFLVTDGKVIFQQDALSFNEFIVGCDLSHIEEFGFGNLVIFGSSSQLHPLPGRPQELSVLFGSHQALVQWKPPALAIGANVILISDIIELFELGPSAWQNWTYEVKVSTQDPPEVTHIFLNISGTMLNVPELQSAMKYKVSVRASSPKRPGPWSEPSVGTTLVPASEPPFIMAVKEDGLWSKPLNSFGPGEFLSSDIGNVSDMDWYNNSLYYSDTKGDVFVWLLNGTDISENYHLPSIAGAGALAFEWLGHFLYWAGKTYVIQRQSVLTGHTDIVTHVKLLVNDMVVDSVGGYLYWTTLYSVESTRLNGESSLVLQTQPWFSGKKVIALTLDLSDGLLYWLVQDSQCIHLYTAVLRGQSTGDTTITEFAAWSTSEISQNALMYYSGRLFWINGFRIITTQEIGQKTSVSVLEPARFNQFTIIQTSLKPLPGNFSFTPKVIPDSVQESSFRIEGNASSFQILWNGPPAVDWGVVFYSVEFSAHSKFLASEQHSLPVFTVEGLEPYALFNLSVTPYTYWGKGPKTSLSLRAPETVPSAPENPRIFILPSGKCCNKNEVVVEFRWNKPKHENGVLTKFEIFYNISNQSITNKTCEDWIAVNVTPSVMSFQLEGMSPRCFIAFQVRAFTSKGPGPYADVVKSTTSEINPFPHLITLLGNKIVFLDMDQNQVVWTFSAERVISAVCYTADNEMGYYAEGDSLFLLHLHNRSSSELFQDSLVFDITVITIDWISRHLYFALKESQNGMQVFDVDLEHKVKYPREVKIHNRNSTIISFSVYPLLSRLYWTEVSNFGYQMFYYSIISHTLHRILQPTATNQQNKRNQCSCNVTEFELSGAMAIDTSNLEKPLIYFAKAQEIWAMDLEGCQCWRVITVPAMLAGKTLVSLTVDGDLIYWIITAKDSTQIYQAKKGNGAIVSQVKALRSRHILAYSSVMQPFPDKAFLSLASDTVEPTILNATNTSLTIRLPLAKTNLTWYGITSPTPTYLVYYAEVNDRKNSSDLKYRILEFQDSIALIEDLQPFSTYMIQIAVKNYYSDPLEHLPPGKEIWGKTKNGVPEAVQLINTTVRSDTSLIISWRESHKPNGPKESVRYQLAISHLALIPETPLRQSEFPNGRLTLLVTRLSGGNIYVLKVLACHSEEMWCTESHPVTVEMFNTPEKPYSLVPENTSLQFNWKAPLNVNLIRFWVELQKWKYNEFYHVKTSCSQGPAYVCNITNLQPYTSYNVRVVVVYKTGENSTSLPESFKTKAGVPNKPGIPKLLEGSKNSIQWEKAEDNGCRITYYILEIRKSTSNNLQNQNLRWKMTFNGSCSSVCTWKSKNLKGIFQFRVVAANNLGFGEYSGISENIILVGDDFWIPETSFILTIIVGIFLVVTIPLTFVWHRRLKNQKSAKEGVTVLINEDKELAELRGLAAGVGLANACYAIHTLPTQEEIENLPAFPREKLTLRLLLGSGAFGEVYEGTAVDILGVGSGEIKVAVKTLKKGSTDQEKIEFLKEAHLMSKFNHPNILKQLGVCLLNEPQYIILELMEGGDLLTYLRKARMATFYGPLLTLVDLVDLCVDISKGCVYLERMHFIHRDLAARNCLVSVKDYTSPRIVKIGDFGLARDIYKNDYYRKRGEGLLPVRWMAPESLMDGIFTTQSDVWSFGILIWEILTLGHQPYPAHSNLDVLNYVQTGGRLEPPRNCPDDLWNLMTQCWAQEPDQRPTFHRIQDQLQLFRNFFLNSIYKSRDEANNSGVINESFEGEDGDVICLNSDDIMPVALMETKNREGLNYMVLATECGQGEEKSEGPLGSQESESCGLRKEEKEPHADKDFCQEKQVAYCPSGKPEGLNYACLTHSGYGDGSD

Sequence of Proto-oncogene tyrosine-protein kinase Src (Homo sapiens) (P12931 2-536 limits assumed): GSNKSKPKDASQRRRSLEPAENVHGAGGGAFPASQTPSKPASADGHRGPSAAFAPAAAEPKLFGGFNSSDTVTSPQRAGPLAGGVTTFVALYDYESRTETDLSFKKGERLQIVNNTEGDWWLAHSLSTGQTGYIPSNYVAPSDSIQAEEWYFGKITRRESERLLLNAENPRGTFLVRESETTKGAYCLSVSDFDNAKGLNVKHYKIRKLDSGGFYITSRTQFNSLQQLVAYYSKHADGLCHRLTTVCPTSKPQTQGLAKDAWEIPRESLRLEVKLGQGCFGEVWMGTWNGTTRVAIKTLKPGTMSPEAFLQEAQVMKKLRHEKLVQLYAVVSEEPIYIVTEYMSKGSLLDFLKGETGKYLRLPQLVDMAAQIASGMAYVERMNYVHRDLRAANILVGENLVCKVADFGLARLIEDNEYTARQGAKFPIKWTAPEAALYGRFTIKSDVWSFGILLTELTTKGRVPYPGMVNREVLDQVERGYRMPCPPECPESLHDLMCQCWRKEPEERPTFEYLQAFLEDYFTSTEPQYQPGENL

Row | SMILES | EC50 (EOL1) [nM] | EC50 (MV4-11) [nM] | inhibition [1] | inhibition [2] | inhibition [3]
1 | COc1ccc(C(=O)Nc2cc(-c3ccccc3)[nH]n2)cc1 | 70 | 142 | Active |  | 
2 | Fc1ccc(-c2n[nH]cc2-c2ccncc2)cc1Cl |  |  |  | inactive | inactive
